Hits are enriched below; roughly 2.5% of the tested compounds scored in any of these assays.
DENV2 CPE = DENV2-induced cell death inhibition. DENV2-infected cells, cytopathic effect rescue, plate reader. CPE inhibition, % at 9.99 µM. 350,000 tested, 1.7% active; in the data active means CPE inhibition above about 20%, passing the limit was not always enough; tested in BHK-21 cells;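 further: 0% = median of neutral control wells and 100% = median of positive control wells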
PglD DTNB = inhibitors of Campylobacter jejuni PglD acetyltransferase | purified PglD enzyme, DTNB colorimetric CoA detection | 360,000 tested, 0.098% active | inhibition, % at 12.5 µM; in the data active means inhibition above about 16%, passing the limit was not always enough
E-selectin induc = induces E-selectin expression in human endothelial cells. 260,000 tested, 0.37% active. HUVEC E-selectin immunofluorescence imaging; normalized: neutral wells 0, TNF-alpha wells 100. P16581. activation, % at 7.58 µM;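 active means mean E-selectin-positive cell signal at least 10% of the positive control, reached in at least 60% of replicates, without over 20% cell loss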
Target sequence (P16581 whole entry, looked up): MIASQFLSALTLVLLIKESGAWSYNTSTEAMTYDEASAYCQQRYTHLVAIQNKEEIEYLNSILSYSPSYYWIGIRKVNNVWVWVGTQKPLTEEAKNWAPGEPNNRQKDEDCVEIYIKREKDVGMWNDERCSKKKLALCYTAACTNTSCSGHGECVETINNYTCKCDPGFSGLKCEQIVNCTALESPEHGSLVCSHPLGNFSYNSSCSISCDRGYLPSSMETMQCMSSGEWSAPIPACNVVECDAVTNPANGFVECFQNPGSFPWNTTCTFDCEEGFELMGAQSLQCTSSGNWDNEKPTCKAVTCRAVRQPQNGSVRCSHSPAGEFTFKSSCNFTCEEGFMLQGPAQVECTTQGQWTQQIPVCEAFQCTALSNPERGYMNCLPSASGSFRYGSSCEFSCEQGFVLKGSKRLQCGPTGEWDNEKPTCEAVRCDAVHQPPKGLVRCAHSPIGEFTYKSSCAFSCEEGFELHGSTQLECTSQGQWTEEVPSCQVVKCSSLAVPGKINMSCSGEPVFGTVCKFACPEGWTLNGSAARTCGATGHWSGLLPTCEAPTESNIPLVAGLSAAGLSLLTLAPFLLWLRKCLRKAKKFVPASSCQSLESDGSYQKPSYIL
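Test system – human umbilical vein endothelial cells (HUVEC), E-selectin induction · Input – 3,000 HUVEC seeded per well · Buffer or medium – EGM-2, gelatin · Compound dosing – single-point compound dose · Detection – immunofluorescence imaging · Measure – percent E-selectin-positive cells · Controls – TNF-alpha high, DMSO low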
SIRT5 inh = sirtuin-5 (human) deacylase inhibition; Purified SirT5, succinyl-peptide AMC, trypsin-coupled fluorescence; Q9NXA8; 330,000 tested, 1.1% active; inhibition, % at 15 µM; in the data active means inhibition above about 15%
ERAP1 HTS inh = ERAP1 (human) enzyme inhibition. Q9NZ08. recombinant ERAP1, Leu-AMC fluorescence, 60 min. inhibition, % at 10.7 µM. 340,000 tested, 0.15% active. AID 652197;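 active means mean replicate inhibition of at least 30%, or all replicates individually reaching that 30% level; inactive means mean below 30% and not every replicate reaching it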;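 further: 0% = neutral control wells and 100% = L-leucinethiol positive control wells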
An asterisk follows results filed as active.

What do the screens show for `COc1ccccc1C(=O)N1C[C@@H]2[C@H](c3ccccc31)[C@H](CO)N2C(=O)Nc1ccccc1`?
DENV2 CPE: -1.4; PglD DTNB: -1.4; E-selectin induc: -0.6; ERAP1 HTS inh: 3.9

Results for COCCNC(=O)C[C@H]1C[C@H]2c3cc(NC(=O)COC)ccc3O[C@H]2[C@@H](CO)O1 ?
DENV2 CPE: -0.1; PglD DTNB: -0.2; E-selectin induc: 0.0; SIRT5 inh: -23.5; ERAP1 HTS inh: 0.3

How did CC(N)c1csc(NC(=O)Nc2cccc(C(F)(F)F)c2)n1 (stereo not drawn) do in these assays?
DENV2 CPE: -7.9; PglD DTNB: 2.5; E-selectin induc: -0.2; SIRT5 inh: -0.6; ERAP1 HTS inh: 2.7

How did CN(C)c1ccc2c(c1)[C@@H]1C[C@@H](CC(=O)NCc3ccccc3)O[C@H](CO)[C@@H]1O2 do in these assays?
DENV2 CPE: 2.7; PglD DTNB: 1.3; E-selectin induc: -0.2; SIRT5 inh: 20.3*; ERAP1 HTS inh: 1.2

How did Cc1ccc(S(=O)(=O)N(C)C[C@H]2OCCCC[C@H](C)Oc3ccc(NC(=O)Nc4ccc(C(F)(F)F)cc4)cc3C(=O)N([C@@H](C)CO)C[C@@H]2C)cc1 do in these assays?
DENV2 CPE: 0.4; PglD DTNB: 0.1; SIRT5 inh: 2.6; ERAP1 HTS inh: 2.4

How did O=C(c1cccnc1)N1CC[C@@H]2[C@@H](CO)Nc3ccc(C4=CCCCC4)cc3[C@@H]21 do in these assays?
DENV2 CPE: inconclusive; PglD DTNB: -3.8; E-selectin induc: 0.1; SIRT5 inh: 17.1*; ERAP1 HTS inh: -0.6

Results for CC(=O)N1[C@@H](CO)[C@@H](c2ccc(-c3ccc(C#N)cc3)cc2)C12CN(C(=O)C1CC1)C2 ?
DENV2 CPE: 7.9; E-selectin induc: 0.0; ERAP1 HTS inh: -2.6

Results for CCC1CCC2(CC1)NC(=O)N(CC(=O)NCc1ccc(Cl)cc1)C2=O (stereo not drawn) ?
DENV2 CPE: inconclusive; PglD DTNB: 2.0; E-selectin induc: 6.7; SIRT5 inh: -4.1; ERAP1 HTS inh: -4.6

What do the screens show for `COc1ccc(CCC(=O)NC2CCCc3ccccc32)cc1OC` (stereo not drawn)?
DENV2 CPE: -6.1; PglD DTNB: 6.5; SIRT5 inh: -1.4; ERAP1 HTS inh: 31.7*

Results for CO[C@@H]1CN(C)C(=O)c2cc(NC(=O)NC(C)C)ccc2OC[C@H](C)N(Cc2ccccn2)C[C@H]1C ?
DENV2 CPE: -2.1; PglD DTNB: -1.5; E-selectin induc: -0.2; SIRT5 inh: -5.2; ERAP1 HTS inh: -0.9

How did CCOc1ccc(S(=O)(=O)NN2Cc3ccccc3C2=N)cc1 do in these assays?
DENV2 CPE: 0.0; SIRT5 inh: 17.5*; ERAP1 HTS inh: -0.8

Results for CCCc1cnc(N2CCN(C(=O)c3ccccc3)CC2)nc1 ?
DENV2 CPE: 0.9; PglD DTNB: -7.6; E-selectin induc: 0.1; SIRT5 inh: -1.8; ERAP1 HTS inh: 0.0

What do the screens show for `CCn1c2ccccc2c2cc(NC(=O)CSc3nnnn3-c3ccccc3)ccc21`?
PglD DTNB: 0.1

Results for CC(C)(C)c1ccc(OCC(=O)NN2Cc3ccccc3C2=N)cc1 ?
DENV2 CPE: 1.8; SIRT5 inh: -4.2; ERAP1 HTS inh: -4.0

How did NC(=O)C1CCN(C(=O)C2(NC(=O)Nc3cccc(F)c3)CCCCC2)CC1 do in these assays?
DENV2 CPE: 44.8*; PglD DTNB: 5.4; SIRT5 inh: -2.0; ERAP1 HTS inh: -3.3

Results for CC(Sc1nnnn1-c1ccc(O)cc1)C(=O)NC1CCCCC1C (stereo not drawn) ?
DENV2 CPE: 34.3*; PglD DTNB: 4.9; E-selectin induc: 2.5; SIRT5 inh: 1.1; ERAP1 HTS inh: -1.9

Results for C[C@@H]1CN([C@@H](C)CO)C(=O)c2cc(NC(=O)Cn3cnnn3)ccc2O[C@@H]1CN(C)S(=O)(=O)c1cn(C)cn1 ?
DENV2 CPE: 2.9; PglD DTNB: 0.1; E-selectin induc: -0.1; SIRT5 inh: 3.2; ERAP1 HTS inh: 0.9

What do the screens show for `CC(C)NC(=O)Nc1cccc2c1O[C@@H](CN(C)Cc1ccc(C(F)(F)F)cc1)[C@@H](C)CN([C@@H](C)CO)C2=O`?
DENV2 CPE: inconclusive; PglD DTNB: 11.4; E-selectin induc: -5.9; SIRT5 inh: 0.3; ERAP1 HTS inh: 1.4

How did CCN(C[C@@H]1N[C@@H](CO)[C@@H]1c1ccc(-c2ccc(F)cc2)cc1)C(=O)COC do in these assays?
DENV2 CPE: -9.3; PglD DTNB: 2.0; E-selectin induc: 0.2; SIRT5 inh: -0.2; ERAP1 HTS inh: 2.8

Source: PubChem
